The source of these data is ChEMBL document CHEMBL5634116, “Strategies for developing retinoic acid receptor alpha-selective antagonists as novel agents for male contraception” (Eur J Med Chem, 2023).

In brackets after ≈: the same amount, converted by molar mass. Activity calls are given as the source filed them. The rule behind the calls is not given here. Bounds are passed on as bounds.

Data set [1] has as its system Mus musculus. Kind of data set: Effect on spermatogenesis in CD-1 mouse assessed as testicular weight at 5 mg/kg/day, po for 7 days measured on day 1 post-cessation of drug treatment (reference value: 0.12 +/- 0.01 g). The class given is functional. The settings on record: time 8 day.
Data set [2] concerns Mus musculus. Put plainly: Effect on spermatogenesis in CD-1 mouse assessed as sperm count at 5 mg/kg/day, po for 7 days measured on day 1 post-cessation of drug treatment by hemocytometry (reference value: 55.50 +/- 8.18 x 10^6No_unit). It counts as functional. The settings on record: time 8 day.
In data set [3] the target is T1, Retinoic acid receptor beta (Homo sapiens, UniProt P10826).
T1 sequence (P10826 whole entry): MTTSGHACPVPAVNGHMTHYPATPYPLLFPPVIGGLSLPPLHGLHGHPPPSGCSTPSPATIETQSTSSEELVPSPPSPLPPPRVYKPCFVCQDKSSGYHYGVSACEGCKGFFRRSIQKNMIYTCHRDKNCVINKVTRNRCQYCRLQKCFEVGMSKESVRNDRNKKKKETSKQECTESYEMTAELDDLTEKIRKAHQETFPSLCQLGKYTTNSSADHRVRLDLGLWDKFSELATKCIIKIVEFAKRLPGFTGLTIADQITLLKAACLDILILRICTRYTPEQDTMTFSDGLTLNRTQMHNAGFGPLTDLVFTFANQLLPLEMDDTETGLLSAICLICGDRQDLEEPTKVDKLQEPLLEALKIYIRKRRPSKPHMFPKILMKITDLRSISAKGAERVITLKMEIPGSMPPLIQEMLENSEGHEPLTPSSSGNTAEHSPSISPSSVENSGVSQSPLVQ
Put plainly: Agonist activity at recombinant human RAR-beta expressed in mammalian cells by luciferase reporter gene based transactivation assay. It counts as cell-based. The essentials: (§1)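 Human RAR-subtype luciferase reporter cells (RARE-driven). Compounds in DMSO (final 0.4%) tested as 8-point dose response in triplicate. Incubated overnight at 37 °C in 5% CO2, then detection reagent 30 min at r.t. and luminescence measured. EC50 by four-parameter logistic fit, mean ± SEM from geometric mean of log EC50 across independent experiments.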

Data set [4] concerns the target T2, Retinoic acid receptor gamma (Homo sapiens, UniProt P13631).
T2 sequence (P13631 whole entry): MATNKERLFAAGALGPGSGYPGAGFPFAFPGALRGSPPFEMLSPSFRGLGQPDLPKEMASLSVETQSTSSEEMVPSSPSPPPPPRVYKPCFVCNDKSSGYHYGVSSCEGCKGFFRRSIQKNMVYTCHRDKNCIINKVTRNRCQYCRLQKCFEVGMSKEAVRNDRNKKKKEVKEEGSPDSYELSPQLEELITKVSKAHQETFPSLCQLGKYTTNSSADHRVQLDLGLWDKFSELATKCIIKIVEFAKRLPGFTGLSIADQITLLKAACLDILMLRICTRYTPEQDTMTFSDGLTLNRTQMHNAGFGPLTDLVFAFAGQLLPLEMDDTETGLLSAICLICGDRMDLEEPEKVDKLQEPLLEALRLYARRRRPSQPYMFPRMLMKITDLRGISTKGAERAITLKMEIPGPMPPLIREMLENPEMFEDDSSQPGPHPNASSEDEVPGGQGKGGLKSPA
Put plainly: Agonist activity at recombinant human RAR-gamma expressed in mammalian cells by luciferase reporter gene based transactivation assay. The class given is cell-based. Put shortly: as §1

Data set [5] has as its target T1, Retinoic acid receptor beta. Put plainly: Antagonist activity at recombinant human RAR-beta expressed in mammalian cells in presence of ATRA by luciferase reporter gene based transactivation assay. It counts as cell-based.
Data set [6] deals with T2, Retinoic acid receptor gamma. Put plainly: Antagonist activity at recombinant human RAR-gamma expressed in mammalian cells in presence of ATRA by luciferase reporter gene based transactivation assay. It counts as cell-based. Put shortly: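 Compounds 8-point dose response in triplicate, DMSO final 0.4%; overnight at 37 °C, 5% CO2; luminescence after 30 min detection reagent. IC50 by four-parameter logistic fit; agonist-free wells set background.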

Data set [7] can be described thus: Solubility of compound in PBS at pH 7.4. The class given is physicochemical. The settings on record: buffer. Put shortly:
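Solubility measured in PBS, pH 7.4.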

Data set [8] can be described thus: Partition coefficient, logD of compound in 1-octanol/PBS at pH 7.4. The class given is physicochemical. The settings on record: octanol/water. The essentials: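 Distribution between 1-octanol and PBS at pH 7.4; log D reported.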
Data set [9] in a line: Drug uptake in CD-1 mouse plasma at 10 mg/kg, po measured for 30 mins by LC-MS/MS analysis. It counts as ADME, organism-based. The following applies: in vivo, 0.5 h. The essentials: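 Male CD-1 mice, 6-8 weeks, single oral dose 10 mg/kg in 80% Carbitol/20% saline (1.75 mg/ml). Sets of 3 mice bled and euthanized at 5, 15, 30 min to 24 h; plasma frozen ≤ −20 °C, acetonitrile-precipitated with internal standard, analysed by isocratic LC-MS/MS against calibration standards. Mean ± S.D. of 3 animals.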

Data set [10] relates to Mus musculus. Put plainly: Effect on spermatogenesis in CD-1 mouse assessed as sperm count at 5 mg/kg/day, po for 7 days measured after 4 weeks post-cessation of drug treatment by hemocytometry. The class given is functional. The settings on record: time 5 weeks.
Data set [11] deals with Mus musculus. Kind of data set: Effect on spermatogenesis in CD-1 mouse assessed as spermatids in abnormal stage IX tubules at 5 mg/kg/day, po for 7 days measured after 4 weeks post-cessation of drug treatment by hematoxylin counter-staining based analysis. The class given is functional, organism-based. The following applies: time 5.0 weeks.
Data set [12] concerns Mus musculus. Kind of data set: Effect on spermatogenesis in CD-1 mouse assessed as abnormal epididymal sperm morphology at 5 mg/kg/day, po for 7 days measured after 4 weeks post-cessation of drug treatment by hematoxylin counter-staining based analysis. The settings on record: time 5.0 weeks. It counts as functional, organism-based.
The subject of data set [13] is Mus musculus. Kind of data set: Effect on spermatogenesis in CD-1 mouse assessed as abnormality in spermatid translocation at 5 mg/kg/day, po for 7 days measured after 4 weeks post-cessation of drug treatment by hematoxylin counter-staining based analysis. It counts as functional, organism-based. The following applies: time 5.0 weeks.
For data set [14], the system named is Mus musculus. Kind of data set: Effect on spermatogenesis in CD-1 mouse assessed as abnormality in spermatid release at 5 mg/kg/day, po for 7 days measured after 4 weeks post-cessation of drug treatment by hematoxylin counter-staining based analysis. It counts as functional, organism-based. The following applies: time 5.0 weeks.
Data set [15] relates to Mus musculus. Put plainly: Effect on fertility in CD-1 mouse assessed as size of embryonic litters formed post-cessation of drug treatment at 5 mg/kg/day, po for 7 days followed by drug cessation and initiation of mating for 2 weeks. It counts as functional. The following applies: time 3 weeks.
For data set [16], the system named is Mus musculus. Put plainly: Effect on spermatogenesis in CD-1 mouse assessed as sperm count at 10 mg/kg/day, po for 2 weeks measured on day 1 post-cessation of drug treatment by hemocytometry (reference value: 41.80 +/- 7.92 x 10^6No_unit). The class given is functional. The settings on record: time 15 day.
In data set [17] the test system is Mus musculus. Put plainly: Effect on spermatogenesis in CD-1 mouse assessed as sperm count at 10 mg/kg/day, po for 2 weeks measured after 4 weeks post-cessation of drug treatment by hemocytometry (reference value: 50.30 +/- 5.90 x 10^6No_unit). The class given is functional. The following applies: time 6 weeks.
For data set [18], the system named is Mus musculus. Kind of data set: Effect on spermatogenesis in CD-1 mouse assessed as abnormality in spermatid translocation at 10 mg/kg/day, po for 2 weeks measured measured after 4 weeks post-cessation of drug treatment by hematoxylin counter-staining based analysis. The class given is functional, organism-based. The following applies: time 6.0 weeks. Put shortly:
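CD1 males given 10 mg/kg/day orally for 2 weeks dissolved in 20% aqueous Kollisolv (n = 10 per time point); vehicle-only controls n = 5. Testes collected one day or 4 weeks after cessation, fixed in 4% paraformaldehyde or Bouin's, paraffin-embedded, PAS-stained with hematoxylin counterstain and tubules staged by bright-field microscopy.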

In data set [19] the test system is Mus musculus. Put plainly: Effect on spermatogenesis in CD-1 mouse assessed as reduction in sperm count administered as Avicel formulation at 10 mg/kg/day, po for 28 days consecutively measured on day 1 post-cessation of drug treatment by hemocytometry relative to control. The settings on record: time 29 day. On the set-up: scale not given: the % may be the effect or the level left. It counts as functional.

As for `Cc1ccc(C2=CC(C)(C)Oc3ccc(C(=O)Nc4ccc(C(=O)O)cc4)cc32)cc1`, the Activity in data set [1] is 0.11 g; in data set [2], 24.5 10^6No_unit; in data set [10] it was 54.9 10^6No_unit; in data set [15], 12.15; in data set [16] it was 37.2 10^6No_unit; in data set [17], 44.75 10^6No_unit. For the same compound, the Activity in data set [19] is reported as roughly 56%. For the same compound, the EC50 in data set [3] is 75 nM; in data set [4], 520 nM. The IC50 in [5] was greater than 3.3 µM; in [6], 310 nM. For the same compound, the solubility in [7] came out at 4.2 µM (≈ 1.74 µg/mL). The compound also displayed a logD in [8] of 3.35. For the same compound, the Drug uptake result in [9] is “Active”. For the same compound, the result in data set [11], in data set [12], in data set [13], in data set [14] and in data set [18] was inactive.
